The source made the active and inactive calls. The calls are words filed in the database; no cut-off is given here.
Tests used:
HT-29 [1] = assay: Cytotoxicity against human HT-29 cells by MTT assay; assay type: functional, cell-based
Procedure, shortened: (§1)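 MTT assay on five human tumour lines: HT-29 colon carcinoma, HCT-8 ileocecal adenocarcinoma, Bel-7402 hepatoma, A549 non-small cell lung carcinoma and MCF-7 breast carcinoma.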

A549 = assay: Cytotoxicity against human A549 cells by MTT assay; assay type: functional, cell-based; procedure, shortened: as §1
Bel-7402 = assay: Cytotoxicity against human Bel7402 cells by MTT assay; assay type: functional, cell-based; procedure, shortened: as §1
HCT-8 = assay: Cytotoxicity against human HCT8 cells by MTT assay; assay type: functional, cell-based; procedure, shortened: as §1
MCF7 = assay: Cytotoxicity against human MCF7 cells by MTT assay; assay type: functional, cell-based; procedure, shortened: as §1
HT-29 [2] = assay: Decrease in topoisomerase 1 expression in human HT-29 cells at 20 uM after 24 hrs relative to control; assay type: functional, cell-based
Procedure, shortened: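 TOPO I protein level in HT-29 cells was probed after 24 h incubation by the common protocols with a commercial TOPO I antibody. Levels were compared with a control group.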

[3] = biological target: T1, DNA topoisomerase 1 (Homo sapiens) (UniProt P11387); assay: Inhibition of topoisomerase 1 assessed as conversion of supercoiled DNA to open circular DNA at 100 uM
T1 sequence (whole entry): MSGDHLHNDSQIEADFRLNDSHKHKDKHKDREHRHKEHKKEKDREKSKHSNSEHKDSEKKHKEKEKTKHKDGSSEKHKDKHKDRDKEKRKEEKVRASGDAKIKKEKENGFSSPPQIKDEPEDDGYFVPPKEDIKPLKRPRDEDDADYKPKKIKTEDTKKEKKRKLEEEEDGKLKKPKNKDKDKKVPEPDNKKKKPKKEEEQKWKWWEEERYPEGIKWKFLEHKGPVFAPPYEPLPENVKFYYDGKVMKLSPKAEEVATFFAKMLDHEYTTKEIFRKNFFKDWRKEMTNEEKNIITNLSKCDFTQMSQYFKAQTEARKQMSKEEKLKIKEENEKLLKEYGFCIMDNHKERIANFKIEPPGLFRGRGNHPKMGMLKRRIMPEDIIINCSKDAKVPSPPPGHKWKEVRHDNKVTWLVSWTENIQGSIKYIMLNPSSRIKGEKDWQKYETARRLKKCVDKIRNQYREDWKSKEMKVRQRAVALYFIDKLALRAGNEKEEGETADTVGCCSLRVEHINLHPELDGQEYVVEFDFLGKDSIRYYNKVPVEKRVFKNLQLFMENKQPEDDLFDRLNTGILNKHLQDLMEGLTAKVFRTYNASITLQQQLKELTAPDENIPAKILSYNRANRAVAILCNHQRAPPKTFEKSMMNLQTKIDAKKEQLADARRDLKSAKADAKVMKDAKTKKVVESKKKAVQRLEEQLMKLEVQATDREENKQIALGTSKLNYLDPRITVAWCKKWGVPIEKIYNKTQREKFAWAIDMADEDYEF
Procedure, shortened: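 A commercial TOPO I drug screening kit was used with a supercoiled plasmid DNA substrate. Activity was read as conversion of supercoiled DNA (Form I) to open circular DNA, with camptothecin as reference inhibitor.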

HT-29 [4] = assay: Cell cycle arrest in human HT-29 cells assessed as accumulation of Sub-G1 phase at 20 uM after 24 hrs by flow cytometry relative to control; assay type: functional
Procedure, shortened: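 HT-29 cells were exposed for 24 h. Apoptosis was scored by flow cytometry as the percentage of cells in the Sub-G1 phase, compared against an untreated control group.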

| SMILES | IC50 (HT-29 [1]) [µM] | IC50 (A549) [µM] | IC50 (Bel-7402) [µM] | IC50 (HCT-8) [µM] | IC50 (MCF7) [µM] | Activity (HT-29 [2]) | Activity [3] | Activity (HT-29 [4]) [%] |
| --- | --- | --- | --- | --- | --- | --- | --- | --- |
| CN1C(=O)c2c(c3c4ccccc4n(CC(=O)NC(Cc4ccccc4)C(=O)O)c3c3[nH]c4ccccc4c23)C1=O (configuration not stated) | > 10 | > 10 | > 10 | > 10 | > 10 | – | – | – |
| CC(C)CC(NC(=O)Cn1c2ccccc2c2c3c(c4c5ccccc5[nH]c4c21)C(=O)N(C)C3=O)C(=O)N1CCN(C)CC1 (configuration not stated) | 1.26 | 1.84 | 2.23 | > 10 | 1.94 | Active | Active | 14.33 |
| CC(NC(=O)Cn1c2ccccc2c2c3c(c4c5ccccc5[nH]c4c21)C(=O)N(C)C3=O)C(=O)O (configuration not stated) | > 10 | > 10 | > 10 | > 10 | > 10 | – | – | – |
| CCN1CCN(C(=O)C(Cc2ccccc2)NC(=O)Cn2c3ccccc3c3c4c(c5c6ccccc6[nH]c5c32)C(=O)N(C)C4=O)CC1 (configuration not stated) | 2.88 | 1.86 | 1.91 | 1.09 | 1.91 | Active | Active | 10.3 |
| COC(=O)C(C)NC(=O)Cn1c2ccccc2c2c3c(c4c5ccccc5[nH]c4c21)C(=O)N(C)C3=O (configuration not stated) | > 10 | > 10 | > 10 | > 10 | > 10 | – | – | – |
| CC(C)C(NC(=O)Cn1c2ccccc2c2c3c(c4c5ccccc5[nH]c4c21)C(=O)N(C)C3=O)C(=O)O (configuration not stated) | > 10 | > 10 | > 10 | > 10 | > 10 | – | – | – |
| CC(NC(=O)Cn1c2ccccc2c2c3c(c4c5ccccc5[nH]c4c21)C(=O)N(C)C3=O)C(=O)N1CCOCC1 (configuration not stated) | > 10 | > 10 | > 10 | > 10 | > 10 | – | – | – |
| CN1C(=O)c2c(c3c4ccccc4n(CC(=O)NCC(=O)O)c3c3[nH]c4ccccc4c23)C1=O | > 10 | > 10 | > 10 | > 10 | > 10 | – | – | – |
| CC(C)CC(NC(=O)Cn1c2ccccc2c2c3c(c4c5ccccc5[nH]c4c21)C(=O)N(C)C3=O)C(=O)O (configuration not stated) | > 10 | > 10 | > 10 | > 10 | > 10 | – | – | – |
| CC(C)C(NC(=O)Cn1c2ccccc2c2c3c(c4c5ccccc5[nH]c4c21)C(=O)N(C)C3=O)C(=O)N1CCOCC1 (configuration not stated) | 2.66 | 5.11 | > 10 | > 10 | > 10 | Active | Active | 2.49 |
| COC(=O)CNC(=O)Cn1c2ccccc2c2c3c(c4c5ccccc5[nH]c4c21)C(=O)N(C)C3=O | 2.88 | 2.13 | > 10 | > 10 | 2.23 | – | – | – |
| CCN1CCN(C(=O)C(CC(C)C)NC(=O)Cn2c3ccccc3c3c4c(c5c6ccccc6[nH]c5c32)C(=O)N(C)C4=O)CC1 (configuration not stated) | 3.48 | 7.94 | > 10 | > 10 | 2.44 | Active | Active | 8.86 |
| COC(=O)C(CC(C)C)NC(=O)Cn1c2ccccc2c2c3c(c4c5ccccc5[nH]c4c21)C(=O)N(C)C3=O (configuration not stated) | > 10 | > 10 | > 10 | > 10 | > 10 | – | – | – |
| COC(=O)C(NC(=O)Cn1c2ccccc2c2c3c(c4c5ccccc5[nH]c4c21)C(=O)N(C)C3=O)C(C)C (configuration not stated) | > 10 | > 10 | > 10 | > 10 | > 10 | – | – | – |
| COC(=O)C(Cc1ccccc1)NC(=O)Cn1c2ccccc2c2c3c(c4c5ccccc5[nH]c4c21)C(=O)N(C)C3=O (configuration not stated) | > 10 | > 10 | > 10 | > 10 | > 10 | – | – | – |
| CN1C(=O)c2c(c3c4ccccc4n([C@@H]4O[C@H](CO)[C@@H](O)[C@H](O)[C@H]4O)c3c3[nH]c4ccccc4c23)C1=O | 7.44 | > 10 | 6.68 | > 10 | > 10 | – | – | – |
